Calls of active or inactive are those of the source.
How the values were obtained:
Assay type in all cases: functional, organism-based
Escherichia coli [1] = assay: Antibacterial activity against Escherichia coli CECT 405 assessed as inhibition of microbial growth at 125 ug/ml incubated for 18 hrs by 2-fold microtiter broth dilution method
In short: (§1)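 Compounds in DMSO, ten 2-fold serial dilutions (125 down to 0.24 µg/mL tested). Bacteria at OD620 = 0.001 in Nutrient Broth mixed 1:1 with dilutions. Incubated overnight (18 h) at 28°C or 37°C according to strain. Growth read turbidimetrically at OD620. MIC is the lowest concentration giving complete growth inhibition. Triplicate runs. Tetracycline as reference.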

[2] = test system: Pectobacterium carotovorum; assay: Antibacterial activity against Erwinia carotovora CECT 225 assessed as inhibition of microbial growth at 125 ug/ml incubated for 18 hrs by 2-fold microtiter broth dilution method; in short: as §1
Bacillus subtilis = assay: Antibacterial activity against Bacillus subtilis CECT 35 assessed as inhibition of microbial growth at 125 ug/ml incubated for 18 hrs by 2-fold microtiter broth dilution method; in short: as §1
Salmonella typhi = assay: Antibacterial activity against Salmonella typhi CECT 409 assessed as inhibition of microbial growth at 125 ug/ml incubated for 18 hrs by 2-fold microtiter broth dilution method; details: Salmonella enterica subsp. enterica serovar Typhi
In short: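 Compounds in DMSO, ten 2-fold serial dilutions (125 down to 0.24 µg/mL), mixed 1:1 with bacteria in Nutrient Broth at OD620 = 0.001. Incubated overnight (18 h) at 28 or 37 °C depending on strain. Growth read turbidimetrically at OD620; MIC is the lowest concentration completely inhibiting growth, per CLSI. Triplicate runs; tetracycline reference.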

Staphylococcus aureus = assay: Antibacterial activity against Staphylococcus aureus CECT 86 assessed as inhibition of microbial growth at 125 ug/ml incubated for 18 hrs by 2-fold microtiter broth dilution method; in short: as §1
Bacillus cereus = assay: Antibacterial activity against Bacillus cereus CECT 148 assessed as inhibition of microbial growth at 125 ug/ml incubated for 18 hrs by 2-fold microtiter broth dilution method; in short: as §1
Enterococcus faecalis = assay: Antibacterial activity against Enterococcus faecalis CECT 481 assessed as inhibition of microbial growth at 125 ug/ml incubated for 18 hrs by 2-fold microtiter broth dilution method; in short: as §1
Escherichia coli [3] = assay: Antibacterial activity against Escherichia coli CECT 100 assessed as inhibition of microbial growth at 125 ug/ml incubated for 18 hrs by 2-fold microtiter broth dilution method; in short: as §1

Measured: growth inhibition (GI)

COc1c(Br)cc(C2=C(C(=O)c3ccco3)C(=O)O/C2=C\c2ccc(O)c(Br)c2)cc1Br
inactive: all assays above

COc1ccc(C2=C(C(=O)c3ccc(O)c(Br)c3)C(=O)O/C2=C\c2ccc(O)c(Br)c2)cc1
inactive: all assays above

COc1ccc(C2=C(C(=O)c3ccc(O)c(Br)c3)C(=O)O/C2=C\c2ccc(O)c(Br)c2)cc1Br
inactive: all assays above

COc1c(Br)cc(C2=C(C(=O)c3cc(Br)c(O)c(Br)c3)C(=O)O/C2=C\c2ccc(O)cc2)cc1Br
inactive: all assays above

COc1c(Br)cc(C2=C(C(=O)c3ccc(O)c(Br)c3)C(=O)O/C2=C\c2ccc(O)c(Br)c2)cc1Br
inactive: all assays above

COc1ccc(C2=C(C(=O)c3ccc(O)c(Br)c3)C(=O)O/C2=C\c2cc(Br)c(O)c(Br)c2)cc1Br
inactive: all assays above

COc1c(Br)cc(C2=C(C(=O)c3ccc(O)cc3)C(=O)O/C2=C\c2cc(Br)c(O)c(Br)c2)cc1Br
inactive: all assays above

COc1ccc(C2=C(C(=O)c3ccc(O)cc3)C(=O)O/C2=C\c2ccc(O)c(Br)c2)cc1
inactive: all assays above

COc1ccc(C2=C(C(=O)c3ccc(O)cc3)C(=O)O/C2=C\c2ccc(O)cc2)cc1
inactive: all assays above

COc1c(Br)cc(C2=C(C(=O)c3cc(Br)c(O)c(Br)c3)C(=O)O/C2=C\c2cc(Br)c(O)c(Br)c2)cc1Br
inactive: all assays above

COc1ccc(C2=C(C(=O)c3ccc(O)cc3)C(=O)O/C2=C\c2ccc(O)c(Br)c2)cc1Br
inactive: all assays above

COc1c(Br)cc(C2=C(C(=O)c3ccc(O)c(Br)c3)C(=O)O/C2=C\c2cc(Br)c(O)c(Br)c2)cc1Br
inactive: all assays above

COc1ccc(C2=C(C(=O)c3cc(Br)c(O)c(Br)c3)C(=O)O/C2=C\c2cc(Br)c(O)c(Br)c2)cc1
inactive: all assays above

COc1ccc(C2=C(C(=O)c3ccco3)C(=O)O/C2=C\c2ccc(O)c(Br)c2)cc1Br
inactive: all assays above

COc1ccc(C2=C(C(=O)c3cc(Br)c(O)c(Br)c3)C(=O)O/C2=C\c2ccc(O)c(Br)c2)cc1Br
inactive: all assays above

COc1ccc(C2=C(C(=O)c3ccco3)C(=O)O/C2=C\c2ccc(O)cc2)cc1
inactive: all assays above
